Values after ≈ are worked out from the molar mass of the structure shown.
Assays:
[1] = system: Mycobacterium tuberculosis; test: Antitubercular activity against Mycobacterium tuberculosis H37Rv isolate SRI after 5 days by resazurin-based microplate assay; type: functional; conditions: 120 h
[2] = system: Mycobacterium tuberculosis; test: Antitubercular activity against Mycobacterium tuberculosis H37Rv isolate ITR after 7 days by luminescence spectrometry; type: functional; conditions: 168 h
[3] = system: Mycobacterium tuberculosis; test: Antitubercular activity against Mycobacterium tuberculosis H37Rv incubated for 10 days in anaerobic condition followed by 48 hrs incubation in aerobic condition by LORA assay; type: functional
[4] = Selectivity index, ratio of CC50 for Vero cells to MIC90 for Mycobacterium tuberculosis H37Rv isolate SRI; type: functional
[5] = system: Mycobacterium tuberculosis; test: Antitubercular activity against p-amino-salicyclic acid-resistant Mycobacterium tuberculosis ATCC 35821 after 5 days by resazurin-based microplate assay; type: functional; conditions: ATCC 35821, 120 h
Summary of the method: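 Mid-log cultures grown in 7H9 with glycerol, Tween-80 and ADC. Compounds in DMSO were tested two-fold from […] against ~10^5 CFU/mL, 37°C for 5 d. Resazurin was then added for a further 2 d, and fluorescence read at ex 530/em 590 with visual confirmation. MIC was the lowest concentration inhibiting 90% of growth. Final DMSO 0.625%; two-fold variation taken as assay error.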

[6] = Solubility of the compound in 0.9% saline solution after 48 hrs by shake flask method at pH 7.4; type: physicochemical
Summary of the method: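 Shake-flask method in triplicate: ~20 mg of ground compound in 5 mL 0.9% saline pH 7.4, stirred at 25°C for 48 h. The sample was filtered through 0.45 µm PVDF and the filtrate quantified by HPLC at each compound's absorption maximum against a per-compound standard curve (R² > 0.99).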

Plasma = test: Plasma concentration in Balb/c mouse at 100 mg/kg, po at 24 hrs; type: ADME, organism-based; parameters: dose 100 mg/kg, route oral; conditions: in vivo, BLD = below limit of detection
Summary of the method: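 Single oral gavage dose of 100 mg/kg to female mice, three mice per time point. Blood was drawn at 5, 15, 30, 60 min and 2, 4, 6, 8 and 24 h and processed to plasma for analysis. Noncompartmental PK analysis.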

Vero = test: (§1) Cytotoxicity against african green monkey Vero cells after 72 hrs by CellTiterGlo assay; conditions: chlorocebus sabaeus, vero, 72 h
[7] = as §1; conditions: chlorocebus sabaeus, Vero cells
L5178Y [8] = test: Mutagenicity against mouse L5178Y cells at 10 ug/mL after 4 hrs by MOLY assay in absence of S9 fraction; type: toxicity, cell-based
Summary of the method: (§2)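 Mouse lymphoma tk+/- → tk-/- forward mutation assay, 4 h or 24 h exposure, with or without Aroclor 1254-induced rat-liver S9. Endpoints were suspension and relative total growth, relative cloning efficiency, mutation frequency, and small TFT-resistant colonies (<0.6 mm). A call was positive for significant mutation-frequency induction; induction only slightly above 40 × 10^-6 net over mean solvent control was considered biologically negative.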

L5178Y [9] = test: Mutagenicity against mouse L5178Y cells at 10 ug/mL after 4 hrs by MOLY assay in presence of S9 fraction; type: toxicity, cell-based; conditions: s9, 4 h; summary of the method: as §2
L5178Y [10] = test: Mutagenicity against mouse L5178Y cells at 25 ug/mL after 4 hrs by MOLY assay in absence of S9 fraction; type: toxicity, cell-based; summary of the method: as §2
L5178Y [11] = test: Mutagenicity against mouse L5178Y cells at 25 ug/mL after 4 hrs by MOLY assay in presence of S9 fraction; type: toxicity, cell-based; conditions: s9, 4 h; summary of the method: as §2
L5178Y [12] = test: Mutagenicity against mouse L5178Y cells at 50 ug/mL after 4 hrs by MOLY assay in absence of S9 fraction; type: toxicity, cell-based; summary of the method: as §2
L5178Y [13] = test: Mutagenicity against mouse L5178Y cells at 50 ug/mL after 4 hrs by MOLY assay in presence of S9 fraction; type: toxicity, cell-based; conditions: s9, 4 h; summary of the method: as §2
L5178Y [14] = test: Mutagenicity against mouse L5178Y cells at 100 ug/mL after 4 hrs by MOLY assay in absence of S9 fraction; type: toxicity, cell-based; summary of the method: as §2
L5178Y [15] = test: Mutagenicity against mouse L5178Y cells at 100 ug/mL after 4 hrs by MOLY assay in presence of S9 fraction; type: toxicity, cell-based; conditions: s9, 4 h; summary of the method: as §2
Salmonella typhimurium [16] = test: Mutagenicity in Salmonella typhimurium TA98 assessed as increase in number of revertant colonies by Ames test in absence of S9 fraction; type: toxicity, organism-based; conditions: salmonella enterica subsp. enterica serovar typhimurium
Summary of the method: (§3)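 Plate-incorporation Ames test in Salmonella typhimurium TA98 and TA100, with and without an Aroclor 1254-induced rat-liver metabolic activation system containing 10% S9. Revertant colonies counted per plate, with means and standard deviations and background lawn condition recorded.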

Salmonella typhimurium [17] = test: Mutagenicity in Salmonella typhimurium TA98 assessed as increase in number of revertant colonies by Ames test in presence of S9 fraction; type: toxicity, organism-based; conditions: salmonella enterica subsp. enterica serovar typhimurium; summary of the method: as §3
Salmonella typhimurium [18] = test: Mutagenicity in Salmonella typhimurium TA100 assessed as increase in number of revertant colonies by Ames test in absence of S9 fraction; type: toxicity, organism-based; conditions: salmonella enterica subsp. enterica serovar typhimurium; summary of the method: as §3
Salmonella typhimurium [19] = test: Mutagenicity in Salmonella typhimurium TA100 assessed as increase in number of revertant colonies by Ames test in presence of S9 fraction; type: toxicity, organism-based; conditions: salmonella enterica subsp. enterica serovar typhimurium; summary of the method: as §3
L5178Y [20] = test: Mutagenicity against mouse L5178Y cells at 10 ug/mL after 24 hrs by MOLY assay in absence of S9 fraction; type: toxicity, cell-based; summary of the method: as §2
L5178Y [21] = test: Mutagenicity against mouse L5178Y cells at 25 ug/mL after 24 hrs by MOLY assay in absence of S9 fraction; type: toxicity, cell-based; summary of the method: as §2

| Structure (SMILES) | MIC90 [1] | MIC90 [2] | MIC90 [3] | Selectivity Index [4] | MIC90 [5] | CC50 (Vero) | also measured |
| --- | --- | --- | --- | --- | --- | --- | --- |
| CCNc1n[n+]([O-])c2ccccc2[n+]1[O-] | 1.2 µg/mL (≈ 5.82 µM) | 0.57 µg/mL (≈ 2.76 µM) | 0.37 µg/mL (≈ 1.79 µM) | 17 | 1.2 µg/mL (≈ 5.82 µM) | – | solubility thermodynamic at 48 h [6]: 1350 µg/mL (≈ 6550 µM); Cp (Plasma): BLD |
| CC(C)(C)Nc1n[n+]([O-])c2ccccc2[n+]1[O-] | 1.2 µg/mL (≈ 5.12 µM) | 1.9 µg/mL (≈ 8.11 µM) | 0.82 µg/mL (≈ 3.5 µM) | 6.4 | 1.2 µg/mL (≈ 5.12 µM) | 8 µg/mL (≈ 34.2 µM) | – |
| COCC(C)Nc1n[n+]([O-])c2cc(F)ccc2[n+]1[O-] (centres undefined) | 5 µg/mL (≈ 18.6 µM) | 2 µg/mL (≈ 7.46 µM) | 1.9 µg/mL (≈ 7.08 µM) | 1.3 | – | – | CC50 at 72 h [7]: 6.3 µg/mL (≈ 23.5 µM) |
| COCC(C)Nc1n[n+]([O-])c2cc(Cl)ccc2[n+]1[O-] (centres undefined) | 1.2 µg/mL (≈ 4.21 µM) | 1.4 µg/mL (≈ 4.92 µM) | 0.78 µg/mL (≈ 2.74 µM) | 2.1 | – | – | CC50 at 72 h [7]: 2.6 µg/mL (≈ 9.13 µM) |
| CCNc1n[n+]([O-])c2cccc(C)c2[n+]1[O-] | 0.62 µg/mL (≈ 2.82 µM) | 0.51 µg/mL (≈ 2.32 µM) | 0.48 µg/mL (≈ 2.18 µM) | 36 | 0.31 µg/mL (≈ 1.41 µM) | 22 µg/mL (≈ 99.9 µM) | – |
| CCNc1n[n+]([O-])c2cc3c(cc2[n+]1[O-])CCC3 | 1.2 µg/mL (≈ 4.87 µM) | 0.95 µg/mL (≈ 3.86 µM) | 0.83 µg/mL (≈ 3.37 µM) | 29 | 1.2 µg/mL (≈ 4.87 µM) | 36 µg/mL (≈ 146 µM) | Activity (L5178Y [8]): Toxic; Activity (L5178Y [9]): Toxic; Activity (L5178Y [10]): Toxic; Activity (L5178Y [11]): Toxic; Activity (L5178Y [12]): Toxic; Activity (L5178Y [13]): Toxic; Activity (L5178Y [14]): Toxic; Activity (L5178Y [15]): Toxic; Activity (Salmonella typhimurium [16]): Dose-dependent effect; Activity (Salmonella typhimurium [17]): Dose-dependent effect; Activity (Salmonella typhimurium [18]): Dose-dependent effect; Activity (Salmonella typhimurium [19]): Dose-dependent effect |
| [O-][n+]1nc(NC2CCC2)[n+]([O-])c2cc3c(cc21)CCC3 | 0.62 µg/mL (≈ 2.28 µM) | 0.96 µg/mL (≈ 3.53 µM) | 0.44 µg/mL (≈ 1.62 µM) | 54 | 0.62 µg/mL (≈ 2.28 µM) | 34 µg/mL (≈ 125 µM) | – |
| CCNc1n[n+]([O-])c2cc(C)c(OC)cc2[n+]1[O-] | – | 3.5 µg/mL (≈ 14 µM) | 2.5 µg/mL (≈ 9.99 µM) | >40 | 1.2 µg/mL (≈ 4.8 µM) | > 100 µg/mL | – |
| [O-][n+]1nc(N2CCCC2)[n+]([O-])c2ccccc21 | 0.31 µg/mL (≈ 1.33 µM) | – | – | 56 | 0.62 µg/mL (≈ 2.67 µM) | 17 µg/mL (≈ 73.2 µM) | – |
| [O-][n+]1nc(N2CCCC2)[n+]([O-])c2cc3c(cc21)CCC3 | 0.31 µg/mL (≈ 1.14 µM) | 0.46 µg/mL (≈ 1.69 µM) | 0.99 µg/mL (≈ 3.64 µM) | 80 | 0.31 µg/mL (≈ 1.14 µM) | 25 µg/mL (≈ 91.8 µM) | Activity (L5178Y [8]): Non-toxic; Activity (L5178Y [20]): Non-toxic; Activity (L5178Y [9]): Non-toxic; Activity (L5178Y [10]): Non-toxic; Activity (L5178Y [21]): Non-toxic; Activity (L5178Y [11]): Non-toxic; Activity (L5178Y [12]): Non-toxic; Activity (L5178Y [13]): Non-toxic; Activity (L5178Y [14]): Non-toxic; Activity (L5178Y [15]): Non-toxic; solubility thermodynamic at 48 h [6]: 280 µg/mL (≈ 1030 µM); Cp (Plasma): BLD; Activity (Salmonella typhimurium [16]): Dose-dependent effect; Activity (Salmonella typhimurium [17]): Dose-dependent effect; Activity (Salmonella typhimurium [18]): Dose-dependent effect; Activity (Salmonella typhimurium [19]): Dose-dependent effect |
| [O-][n+]1nc(N2CCCCC2)[n+]([O-])c2cc3c(cc21)CCC3 | 0.62 µg/mL (≈ 2.17 µM) | 0.4 µg/mL (≈ 1.4 µM) | 0.49 µg/mL (≈ 1.71 µM) | 13 | 0.31 µg/mL (≈ 1.08 µM) | 21 µg/mL (≈ 73.3 µM) | – |
| CN(C)c1n[n+]([O-])c2cc3c(cc2[n+]1[O-])CCC3 | 0.62 µg/mL (≈ 2.52 µM) | 0.3 µg/mL (≈ 1.22 µM) | 1.5 µg/mL (≈ 6.09 µM) | 13 | 0.15 µg/mL (≈ 0.609 µM) | 24 µg/mL (≈ 97.5 µM) | – |
| CN(Cc1ccccc1)c1n[n+]([O-])c2cc3c(cc2[n+]1[O-])CCC3 | 0.31 µg/mL (≈ 0.962 µM) | 0.15 µg/mL (≈ 0.465 µM) | 0.41 µg/mL (≈ 1.27 µM) | 53 | 0.07 µg/mL (≈ 0.217 µM) | 17 µg/mL (≈ 52.7 µM) | – |
| CN(CCc1ccccc1)c1n[n+]([O-])c2cc3c(cc2[n+]1[O-])CCC3 | 0.31 µg/mL (≈ 0.922 µM) | 0.24 µg/mL (≈ 0.713 µM) | 0.44 µg/mL (≈ 1.31 µM) | 130 | 0.15 µg/mL (≈ 0.446 µM) | 40 µg/mL (≈ 119 µM) | – |
| CC1CCCCN1c1n[n+]([O-])c2cc3c(cc2[n+]1[O-])CCC3 (centres undefined) | 1.2 µg/mL (≈ 4 µM) | 0.66 µg/mL (≈ 2.2 µM) | 0.47 µg/mL (≈ 1.56 µM) | >40 | 0.62 µg/mL (≈ 2.06 µM) | > 50 µg/mL | – |
| O=C1CN(/N=C/c2ccc([N+](=O)[O-])o2)C(=O)N1 [NITROFURANTOIN] | 16 µg/mL (≈ 67.2 µM) | 28 µg/mL (≈ 118 µM) | 32 µg/mL (≈ 134 µM) | 1.1 | – | 23 µg/mL (≈ 96.6 µM) | – |
| CO[C@H]1/C=C/O[C@@]2(C)Oc3c(C)c(O)c4c(O)c(c(/C=N/N5CCN(C)CC5)c(O)c4c3C2=O)NC(=O)/C(C)=C\C=C\[C@H](C)[C@H](O)[C@@H](C)[C@@H](O)[C@@H](C)[C@H](OC(C)=O)[C@@H]1C [RIFAMPIN] | 0.003 µg/mL (≈ 0.00365 µM) | 0.041 µg/mL (≈ 0.0498 µM) | 2 µg/mL (≈ 2.43 µM) | >15000 | – | > 50 µg/mL | – |
| Nc1n[n+]([O-])c2ccccc2[n+]1[O-] [TIRAPAZAMINE] | 5 µg/mL (≈ 28.1 µM) | 3.7 µg/mL (≈ 20.8 µM) | 7.3 µg/mL (≈ 41 µM) | 1.6 | – | 8 µg/mL (≈ 44.9 µM) | – |

Source: ChEMBL document CHEMBL2150981, “Discovery and optimization of benzotriazine di-N-oxides targeting replicating and nonreplicating Mycobacterium tuberculosis” (J Med Chem, 2012)
